From ChEMBL document CHEMBL1122371, “Inhibition of renin by angiotensinogen peptide fragments containing the hydroxy amino acid residue 5-amino-3-hydroxy-7-methyloctanoic acid” (J Med Chem, 1983)
pKi: −log10 of the molar value.

Assays:
Renin = target: T1, Renin (Homo sapiens, UniProt P00797); assay: Inhibitory activity against human amniotic renin (competitive inhibition)
T1 sequence (P00797 whole entry): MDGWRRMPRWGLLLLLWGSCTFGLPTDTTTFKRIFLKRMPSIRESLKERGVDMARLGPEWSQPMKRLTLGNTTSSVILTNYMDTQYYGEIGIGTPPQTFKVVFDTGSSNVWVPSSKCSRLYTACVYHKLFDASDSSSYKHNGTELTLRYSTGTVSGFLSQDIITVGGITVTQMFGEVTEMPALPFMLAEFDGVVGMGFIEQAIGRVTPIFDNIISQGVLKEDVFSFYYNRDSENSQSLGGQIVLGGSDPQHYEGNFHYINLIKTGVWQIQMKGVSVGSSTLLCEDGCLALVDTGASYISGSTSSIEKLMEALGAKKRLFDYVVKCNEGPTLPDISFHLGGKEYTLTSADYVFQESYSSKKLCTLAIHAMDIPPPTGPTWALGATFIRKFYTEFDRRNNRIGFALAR
How it was run: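 Angiotensin I generation is reported as nmol/unit enzyme/min for hog kidney renin and nmol/mL/h for human amniotic renin. Points are means of three determinations. Lines are fitted by linear regression, and Ki is the −[I] at their intersection.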

Renin (Sus scrofa) = assay: Inhibitory activity against hog kidney renin (Non-competitive inhibition)

pKi (Renin)	pKi (Renin (Sus scrofa))	SMILES
2.80	2.93	COC(=O)[C@@H](Cc1ccccc1)NC(=O)[C@H](NC(=O)CC(O)CC(N)CC(C)C)C(C)C (some centres undefined)
4.02	3.77	COC(=O)[C@H](Cc1ccccc1)NC(=O)[C@@H](NC(=O)CC(O)CC(N)CC(C)C)C(C)C (some centres undefined)
